A short description of test [1]: Agonism at turkey erythrocyte P2Y receptor. It is filed as functional, Meleagris gallopavo. In a few lines:
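Turkey erythrocytes labeled 18–24 h at 37 °C with 2-[3H]myo-inositol in inositol-free DMEM; ghosts made by hypotonic lysis (5 mM Na phosphate pH 7.4, 5 mM MgCl2, 1 mM EGTA). PLC assay: ~175 μg protein ghosts, 1 μM GTPγS, Hepes pH 7.0 medium with 424 μM CaCl2, 2 mM EGTA; 5 min, 30 °C; total [3H]inositol phosphates by anion exchange; K0.5 averaged from 3–8 curves.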

The species entered for test [2] is Oryctolagus cuniculus. Put plainly: Tested for contraction of rabbit saphenous artery produced by 1 uM alpha,beta-MeATP at 37 degree C; Potency equal to ATP. Format: functional.
Test [3] is filed under the species Oryctolagus cuniculus. Put plainly: Tested for relaxation of carbachol-contracted rabbit mesenteric artery at 37 degree C; Potency equal to 2MeSATP. It is filed as functional.
The species entered for test [4] is Cavia porcellus. Put plainly: Tested for relaxation of carbachol-contracted guinea pig taenia coli at 37 degree C. Format: functional. In outline: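 Carbachol-precontracted guinea pig taenia coli segments in 37 °C organ baths with oxygenated Krebs solution. Tension changes were recorded in response to increasing nucleotide concentrations. At least two determinations. Responses were expressed as % relaxation of the carbachol-induced contraction and reported as pD2. ATP was tested on every preparation.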

The species named for test [5] is Oryctolagus cuniculus. Put plainly: Tested for relaxation of carbachol-contracted rabbit aorta at 37 degree C; Potency equal to 2MeSATP. It is filed as functional.
The species named for test [6] is Cavia porcellus. Put plainly: Tested for contraction of guinea pig isolated urinary bladder detrusor muscle at 37 degree C; Potency equal to ATP. It is filed as functional. The following applies: Muscle tissue.
For test [7], the species on record is Cavia porcellus. Put plainly: Tested for contraction of guinea pig vas deferens at 37 degree C; Potency equal to ATP. Format: functional.
Test [8] is filed under the species Cavia porcellus. As to the kind of experiment: Tested for relaxation of carbachol-contracted guinea pig taenia coli at 37 degree C; Less potent than or equal to ATP. Format: functional.
Test [9] is filed under the species Cavia porcellus. Put plainly: Tested for contraction of guinea pig isolated urinary bladder detrusor muscle at 37 degree C; Not active. It is filed as functional. The following applies: Muscle tissue.
The species entered for test [10] is Oryctolagus cuniculus. Put plainly: Tested for contraction of rabbit saphenous artery produced by 1 uM alpha,beta-MeATP at 37 degree C. Format: functional.
Test [11] is filed under the species Cavia porcellus. As to the kind of experiment: Tested for contraction of guinea pig vas deferens at 37 degree C; Not active. It is filed as functional.
The species entered for test [12] is Oryctolagus cuniculus. Put plainly: Tested for relaxation of carbachol-contracted rabbit mesenteric artery at 37 degree C; More potent than or equal to 2MeSATP. Format: functional.
Test [13] is filed under the species Cavia porcellus. As to the kind of experiment: Tested for relaxation of carbachol-contracted guinea pig taenia coli at 37 degree C; More potent than or equal to ATP. Format: functional.
For test [14], the species on record is Cavia porcellus. As to the kind of experiment: Tested for contraction of guinea pig isolated urinary bladder detrusor muscle at 37 degree C; Less potent than or equal to ATP. To be noted: Muscle tissue. Format: functional.
For test [15], the species on record is Oryctolagus cuniculus. Put plainly: Tested for contraction of rabbit saphenous artery produced by 1 uM alpha,beta-MeATP at 37 degree C; Not active. Format: functional.
For test [16], the species on record is Oryctolagus cuniculus. Put plainly: Tested for relaxation of carbachol-contracted rabbit aorta at 37 degree C; More potent than or equal to 2MeSATP. It is filed as functional.
For test [17], the species on record is Cavia porcellus. As to the kind of experiment: Tested for relaxation of carbachol-contracted guinea pig taenia coli at 37 degree C; Potency equal to ATP. It is filed as functional.
The species named for test [18] is Oryctolagus cuniculus. As to the kind of experiment: Tested for relaxation of carbachol-contracted rabbit mesenteric artery at 37 degree C; Less potent than or equal 2MeSATP. Format: functional.
The species entered for test [19] is Cavia porcellus. Put plainly: Tested for contraction of guinea pig vas deferens at 37 degree C; Less potent than or equal to ATP. It is filed as functional.

Each structure is given as a SMILES string. Where “and” joins values, the source holds several entries; their conditions need not be identical. Equal values may be shown once. Calls of active or inactive are those of the source. No cut-off for these calls is given here.

Take `Nc1ncnc2c1ncn2[C@@H]1O[C@H](COP(=O)(O)OP(=O)(O)OP(=O)(O)O)[C@@H](O)[C@H]1O` [ADENOSINE TRIPHOSPHATE]: the “K 0.5” value in [1] is on record as 2800 nM. For the same compound, the Relative activity entry in test [2] and in test [6] was “Active” each time. For the same compound, the Relative activity in test [3] was determined as 6; in test [4] it was 6.2; in [5], 4.5; in test [7], 3.5.
With `N#CCCCCCCSc1nc(N)c2ncn(C3O[C@H](COP(=O)(O)O)[C@@H](O)[C@H]3O)c2n1` (stereo partly specified), in test [1], the “K 0.5” value is on record as 37000 nM. In addition, the results for the Relative activity in [8], in [10] and in test [12] were 4.4, 4.5% and 6.2, respectively. Further, the Relative activity result in test [9] and in test [11] was “inactive” throughout.
With `C=CCCCCSc1nc(NC)c2ncn(C3O[C@H](COP(=O)(O)OP(=O)(O)OP(=O)(O)O)[C@@H](O)[C@H]3O)c2n1` (stereo partly specified), the “K 0.5” value in [1] is listed as 26 nM. Also, the Relative activity in test [13] was 7.2; in [10], 1.5%; in test [14], “Partially active”; in test [12] it was 5.6 and 6. Also, the Relative activity result in test [11] was “inactive”.
With `Nc1nc(SCCc2ccc([N+](=O)[O-])cc2)nc2c1ncn2C1O[C@H](COP(=O)(O)O)[C@@H](O)[C@H]1O` (stereo partly specified), the “K 0.5” value in [1] was 3000 nM. Further, in test [15], the Relative activity entry was “inactive”. Also, the Relative activity in [16] was 6.1; in test [17], 6.5; in test [18] it was 5.4; in test [14] it was “Partially active”; in test [19], “Partially active”.
